Screening data (PubChem BioAssay)
This is a sample that favours compounds with a hit; in the whole collection about 2.2% have one here.
Bcl-xL primary – Bcl-xL (human) inhibition. Q07817. GST-Bcl-xL / FITC-Bim BH3 peptide fluorescence polarization. inhibition, % at 10.9 µM. 320,000 tested, 0.7% active;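 active means inhibition above the mean of all tested compounds plus 3 SD, cutoff set per campaign, cut at about 30% in these data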;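 further: inhibitors lower millipolarization by displacing the labeled peptide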
GLD-1 TGE inh – GLD-1-TGE RNA interaction inhibition (C. elegans) | purified GLD-1 + fluorescein TGE RNA, fluorescence polarization | Q17339 | 320,000 tested, 0.44% active | inhibition, % at 5.96 µM;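 active means percent inhibition above a per-plate cutoff, the plate mean of test compounds plus 3 SD, cut at about 30% in these data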
MEX-5 binding – C. elegans MEX-5 TCR-2 RNA binding activity. MEX-5/FITC-TCR2 RNA binding, fluorescence polarization; active compounds read low. 300,000 tested, 0.38% active. activity score (negative = inhibition of binding), % at 10 µM;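 active means inhibition past about -25% in most replicates, and total fluorescence under double the plate's negative control median, limit read from the data; inconclusive means replicates evenly split on the limit, or fluorescence at least double controls; inactive means too little inhibition in most replicates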
Target sequence (Q9XUB2 whole entry, looked up): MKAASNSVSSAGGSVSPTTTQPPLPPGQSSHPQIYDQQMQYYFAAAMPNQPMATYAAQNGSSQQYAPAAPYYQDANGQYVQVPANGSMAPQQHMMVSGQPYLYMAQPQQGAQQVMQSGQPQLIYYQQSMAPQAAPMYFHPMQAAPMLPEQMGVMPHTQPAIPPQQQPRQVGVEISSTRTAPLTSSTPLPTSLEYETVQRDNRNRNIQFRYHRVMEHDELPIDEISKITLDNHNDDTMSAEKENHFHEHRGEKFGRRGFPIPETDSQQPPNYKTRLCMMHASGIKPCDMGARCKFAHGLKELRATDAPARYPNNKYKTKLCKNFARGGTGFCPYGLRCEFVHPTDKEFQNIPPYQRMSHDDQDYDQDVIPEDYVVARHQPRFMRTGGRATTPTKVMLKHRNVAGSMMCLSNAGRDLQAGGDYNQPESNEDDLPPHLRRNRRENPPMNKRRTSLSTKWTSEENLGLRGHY
VIM-2 inhibitor – blocks Pseudomonas aeruginosa VIM-2 metallo-beta-lactamase; purified VIM-2, nitrocefin hydrolysis, epi-absorbance fluorescence; inhibition, % at 5.6 µM; 290,000 tested, 0.89% active; AID 1527;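 active means inhibition above the mean of all tested compounds plus 3 SD, cutoff set per screening run, cut at about 7.5% in these data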;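 further: red hydrolysis product quenches plate fluorescence so inhibitors raise well fluorescence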
IMP-1 inh-1 – inhibitors of Pseudomonas aeruginosa IMP-1 metallo-beta-lactamase. 290,000 tested, 0.45% active. purified IMP-1, nitrocefin hydrolysis, epi-absorbance fluorescence. inhibition, % at 5.6 µM;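 active means inhibition above the mean plus 3 SD of all compounds in the same screening run, cut at about 4.5% in these data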
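Assay system: purified recombinant IMP-1 beta-lactamase. Input: IMP-1 0.2 nM before substrate addition. Buffer or medium: Zinc- and detergent-supplemented HEPES buffer, pH 7.1. Schedule: 25 °C, 15 min preincubation, 25 min reaction. Signal: Epi-absorbance fluorescence, 480 nm excitation, 530 nm emission. Evaluation: percent inhibition from optical density relative to buffer-blank wells.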
EBV gp42 block – blocks Epstein-Barr virus glycoprotein 42 binding; inhibition, % (tested at 21.74 µM); Q1HVG2; AID 1085; Fluorescence polarization binding assay, mP read-out; 220,000 tested, 0.42% active; in the data active means inhibition above about 50%
Target sequence (Q1HVG2 whole entry, looked up): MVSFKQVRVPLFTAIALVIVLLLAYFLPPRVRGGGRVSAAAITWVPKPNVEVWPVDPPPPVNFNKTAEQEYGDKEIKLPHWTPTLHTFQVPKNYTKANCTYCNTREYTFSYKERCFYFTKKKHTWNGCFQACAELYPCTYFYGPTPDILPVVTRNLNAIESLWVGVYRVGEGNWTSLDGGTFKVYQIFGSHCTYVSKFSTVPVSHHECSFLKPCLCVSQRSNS
IMP-1 inh-2 – blocks IMP-1 metallo-beta-lactamase in VIM-2 selectivity screen; inhibition, % at 5.6 µM; AID 1856; 1,300 tested, under 10 active; shares compounds with VIM-2 inhibitor; purified IMP-1, nitrocefin hydrolysis, epi-absorbance fluorescence; call rule not given here
VIM-2 FRET ctr – inhibits VIM-2 in FRET assay to exclude epi-absorbance artifacts; shares compounds with VIM-2 inhibitor; inhibition, % at 5.6 µM; AID 1857; purified VIM-2, CCF2 FRET substrate hydrolysis; 1,300 tested, 23% active;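 active means inhibition above the mean of all tested compounds plus 3 SD, cut at about 19% in these data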
TEM-1 counter – blocks E. coli TEM-1 beta-lactamase in VIM-2 selectivity screen. shares compounds with VIM-2 inhibitor. Purified TEM-1, nitrocefin hydrolysis, epi-absorbance fluorescence. inhibition, % at 5.6 µM. 1,300 tested, 3% active;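 active means inhibition above that campaign's mean inhibition plus 3 SD, cut at about 0.46% in these data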
VIM-2 inh conf – confirmation of P. aeruginosa VIM-2 metallo-beta-lactamase inhibitors | 1,300 tested, 96% active | shares compounds with VIM-2 inhibitor | AID 2187 | purified VIM-2, nitrocefin hydrolysis, epi-absorbance | inhibition, % at 5.6 µM;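 active means inhibition of the VIM-2 beta-lactamase enzyme above about 11% from the earlier first-round screen, limit read from the data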
Large screens that a line does not name were inactive (follow-up assays come after a bar, where shown).

CCCc1cc(=O)[nH]c(SCC(=O)Nc2c(C)n(C)n(-c3ccccc3)c2=O)n1	none (no result: Bcl-xL primary, MEX-5 binding, VIM-2 inhibitor, IMP-1 inh-1, EBV gp42 block)
COc1cc(C=O)ccc1OCC(=O)Nc1ccc2c(c1)OCO2	none (no result: EBV gp42 block)
Cc1cccc(C2c3[nH]c4ccccc4c3CCN2C(=O)c2cc(CC(C)C)[nH]c(=O)n2)n1 (stereo not drawn)	VIM-2 inhibitor 24 | IMP-1 inh-2 inactive | VIM-2 FRET ctr 58 | TEM-1 counter inactive | VIM-2 inh conf 36
Cc1cccn2c(=O)c3cc(C(=O)NCc4cccnc4)c(=N)n(C(C)C)c3nc12	VIM-2 inhibitor 20 | IMP-1 inh-2 inactive | VIM-2 FRET ctr inactive | TEM-1 counter inactive | VIM-2 inh conf 31
Cc1c(OCC(=O)N(C)c2ccccc2)ccc2c3c(c(=O)oc12)CCC3	VIM-2 inhibitor 20 (no result: EBV gp42 block) | IMP-1 inh-2 inactive | VIM-2 FRET ctr inactive | TEM-1 counter inactive | VIM-2 inh conf 29
Cc1c(OC(C)C(=O)NCc2cccnc2)ccc2c3c(c(=O)oc12)CCCC3 (stereo not drawn)	VIM-2 inhibitor 14 (no result: EBV gp42 block) | IMP-1 inh-2 inactive | VIM-2 FRET ctr inactive | TEM-1 counter inactive | VIM-2 inh conf 24
CN1CCN(CC(=O)Nc2cc(N(C)C)nc3ccccc23)CC1	VIM-2 inhibitor 19 | IMP-1 inh-2 inactive | VIM-2 FRET ctr inactive | TEM-1 counter inactive | VIM-2 inh conf 38
CCc1ccc2nc3nc(C)cc(C)c3c(N)c2c1	VIM-2 inhibitor 23 | IMP-1 inh-2 inactive | VIM-2 FRET ctr inactive | TEM-1 counter inactive | VIM-2 inh conf 41
CC(=O)OC1CC(C)N(C(=O)c2ccccc2)c2ccc(C)cc21 (stereo not drawn)	none
Cc1cc(C)c2c(N)c3ccccc3nc2n1	VIM-2 inhibitor 16 | IMP-1 inh-2 inactive | VIM-2 FRET ctr inactive | TEM-1 counter inactive | VIM-2 inh conf 33
Cc1c(C(=O)O)cccc1-c1ccc(/C=C2/NC(=O)N(c3ccccc3)C2=O)o1	none
Cn1nc(C(=O)NNC(=O)c2ccc(Cl)cc2)ccc1=O	none (no result: VIM-2 inhibitor, IMP-1 inh-1, EBV gp42 block)
COc1ccc(-c2cc(C(F)(F)F)nc(SCCC(=O)N3CCN4CCCC4C3)n2)cc1 (stereo not drawn)	VIM-2 inhibitor 13 | IMP-1 inh-2 inactive | VIM-2 FRET ctr inactive | TEM-1 counter inactive | VIM-2 inh conf 29
CCN1CCN(c2nn3c(=O)c4ccccc4nc3c3ccccc23)CC1	VIM-2 inhibitor 18 | IMP-1 inh-2 inactive | VIM-2 FRET ctr inactive | TEM-1 counter inactive | VIM-2 inh conf 30
Cc1c(OCC(=O)NCc2cccnc2)ccc2c3c(c(=O)oc12)CCCC3	VIM-2 inhibitor 17 (no result: EBV gp42 block) | IMP-1 inh-2 inactive | VIM-2 FRET ctr inactive | TEM-1 counter inactive | VIM-2 inh conf 26
CCn1c(CCCCc2n[nH]c(=S)n2CC)n[nH]c1=S	none
CCCc1[nH][nH]c(=O)c1C(c1ccc(Cl)cc1)C(C#N)C#N (stereo not drawn)	VIM-2 inhibitor 12 | IMP-1 inh-2 inactive | VIM-2 FRET ctr inactive | TEM-1 counter inactive | VIM-2 inh conf inactive
CN(C)c1ccc(/C=C/c2ccc3ccccc3n2)cc1	none
Cc1c(OCC(=O)NCc2ccncc2)ccc2c3c(c(=O)oc12)CCCC3	VIM-2 inhibitor 49 (no result: EBV gp42 block) | IMP-1 inh-2 inactive | VIM-2 FRET ctr inactive | TEM-1 counter inactive | VIM-2 inh conf 63
O=C(NCc1ccco1)Nc1ccc(Br)cc1	none
O=C1c2ccccc2-c2onc3c(N4CCN(CCO)CC4)cc(N4CCN(C(=O)c5ccco5)CC4)c1c23	Bcl-xL primary 63, VIM-2 inhibitor 14 (no result: EBV gp42 block) | IMP-1 inh-2 inactive | VIM-2 FRET ctr inactive | TEM-1 counter inactive | VIM-2 inh conf 18
CCC(C)C(NC(=O)C1CCC(C)CC1)C(=O)NCCc1ccc(S(N)(=O)=O)cc1 (stereo not drawn)	none (no result: EBV gp42 block)
Cc1c(C)c2ccc(OCC(=O)Nc3cccnc3)c(C)c2oc1=O	VIM-2 inhibitor 12 (no result: EBV gp42 block) | IMP-1 inh-2 inactive | VIM-2 FRET ctr inactive | TEM-1 counter inactive | VIM-2 inh conf 21
COC(=O)c1c(NC(=O)c2cccc(N3C(=O)CCC3=O)c2)sc2c1CCN(C(C)=O)C2	VIM-2 inhibitor 24 (no result: EBV gp42 block) | IMP-1 inh-2 inactive | VIM-2 FRET ctr inactive | TEM-1 counter inactive | VIM-2 inh conf 39
c1ccc(N2CCN(c3nc(-c4ccccn4)nc4ccccc34)CC2)cc1	VIM-2 inhibitor 42 | IMP-1 inh-2 inactive | VIM-2 FRET ctr inactive | TEM-1 counter inactive | VIM-2 inh conf 64
CC1=NN(C(N)=S)C(=O)C1N=Nc1ccccc1O (stereo not drawn)	none (no result: EBV gp42 block)
CCc1ccc(NC(=S)/N=C(\N)Nc2nc(C)c3cc(CC)ccc3n2)cc1	none
O=C(CNC(=O)c1ccccc1Br)N/N=C/c1ccc(O)cc1	none
COc1cccc(CNC(=O)CN2C(=O)CCSc3ccc(S(=O)(=O)N4CCCC4)cc32)c1	none (no result: EBV gp42 block)
Cc1ccc(C(=O)N/N=C\c2ccc(Br)o2)o1	none
CC1CN(/C=C/C=O)C(C)CC1OC(=O)c1ccccc1 (stereo not drawn)	none (no result: EBV gp42 block)
CCOC(=O)c1c(C)c(C(=O)NCc2ccc3c(c2)OCO3)c(C)n1CC	none
CN1CCN(c2cc(N3CCN(C(=O)c4ccco4)CC3)c3c4c(onc24)-c2ccccc2C3=O)CC1	Bcl-xL primary 37, VIM-2 inhibitor 17 (no result: EBV gp42 block) | IMP-1 inh-2 inactive | VIM-2 FRET ctr inactive | TEM-1 counter inactive | VIM-2 inh conf 24
O=[N+]([O-])c1cc(CN2CCOCC2)c2cccnc2c1O	VIM-2 inhibitor 46, EBV gp42 block 87 (no result: Bcl-xL primary, GLD-1 TGE inh, MEX-5 binding) | IMP-1 inh-2 inactive | VIM-2 FRET ctr inactive | TEM-1 counter inactive | VIM-2 inh conf 49
Cc1cccn2c(=O)c3cc(C(=O)NCc4ccco4)c(=N)n(C(C)C)c3nc12	Bcl-xL primary 84, GLD-1 TGE inh 49, MEX-5 binding inconclusive, VIM-2 inhibitor 13 | IMP-1 inh-2 inactive | VIM-2 FRET ctr inactive | TEM-1 counter inactive | VIM-2 inh conf 27
CCc1ccccc1N(C)S(=O)(=O)c1cc(-c2cc(C)no2)ccc1OC	none (no result: EBV gp42 block)
O=C1c2ccccc2-c2nc3ccccc3cc21	VIM-2 inhibitor 12 (no result: EBV gp42 block) | IMP-1 inh-2 inactive | VIM-2 FRET ctr inactive | TEM-1 counter inactive | VIM-2 inh conf 17
Cc1ccc(C(=O)NCCc2nnc3ccc(SCC(=O)Nc4ccccc4F)nn23)cc1	none (no result: EBV gp42 block)
O=C(c1ccco1)N1CCN(C2=NS(=O)(=O)c3ccccc32)CC1	none
